Assay outcomes (PubChem BioAssay)
The list is not random: actives were taken first. Their share in the collection is about 2.5%.
NR2E3 ag-1 – activates human NR2E3 receptor; Q9Y5X4; inhibition of corepressor binding, % at 3.98 µM; CHO-S Gal4-NCOR/VP16-NR2E3 two-hybrid, luciferase; 360,000 tested, 0.35% active; AID 602229;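 active = inhibition above the mean of all tested compounds plus 3 SD, cut at about 70% in these data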;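 note: higher means lower luciferase signal from less NR2E3 corepressor binding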
GalR3 antag – blocks the human galanin receptor 3 | O60755 | HEK293 GalR3-CNG cAMP membrane potential fluorescence; galR3 body fused to GalR1 C-terminus | inhibition, % at 3 µM | 360,000 tested, 0.44% active | AID 651719;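 active = inhibition above the screen-wide average plus 3 SD, cut at about 13% in these data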;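 note: forskolin and galanin both at EC90 stimulate the cells; cAMP rise reported by CNG channel membrane potential dye signal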
Target sequence (O60755 1-299 limits assumed): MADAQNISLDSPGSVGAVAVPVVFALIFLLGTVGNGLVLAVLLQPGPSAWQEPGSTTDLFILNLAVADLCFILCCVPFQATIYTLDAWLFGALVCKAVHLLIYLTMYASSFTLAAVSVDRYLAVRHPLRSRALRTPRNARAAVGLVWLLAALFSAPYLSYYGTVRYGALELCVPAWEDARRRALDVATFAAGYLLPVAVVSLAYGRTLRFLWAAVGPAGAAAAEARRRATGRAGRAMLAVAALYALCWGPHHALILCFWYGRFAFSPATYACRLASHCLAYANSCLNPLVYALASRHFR
MsrA inhibitor – inhibitors of bovine MsrA; 360,000 tested, 0.75% active; purified bovine MsrA, absorbance read-out; inhibition, % at 15.5 µM; AID 651718; in the data active = inhibition above about 4.5%
NadD block – blocks S. aureus nicotinate mononucleotide adenylyltransferase; AID 602399; 360,000 tested, 0.78% active; inhibition, % at 20 µM; purified NadD enzyme, colorimetric absorbance read-out; in the data active = inhibition above about 26%
NR2E3 ag-2 – agonists of human nuclear receptor NR2E3. GST-NR2E3/biotin-RetCOR TR-FRET, 1536-well. 320,000 tested, 0.12% active. inhibition of corepressor binding, % at 4.78 µM. AID 2300;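 active = percent inhibition above the cutoff of mean plus 3 SD of all tested compounds, set per screening campaign, cut at about 20% in these data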
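system = GST-tagged NR2E3 plus biotinylated RetCOR corepressor | input = 1.35 nM GST-NR2E3 | also added = 7 nM biotin-RetCOR | schedule = 5 h incubation at 4 °C | measured by = TR-FRET with europium anti-GST and streptavidin-D2, 340 nm excitation | read-out = percent loss of FRET ratio relative to control wells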
MsrA act – activates bovine MsrA enzyme. purified bovine MsrA, absorbance read-out. activation, % at 10.6 µM. 360,000 tested, 0.3% active; in the data active = activation above about 7.5%
Large screens that a line does not name were inactive.

CCOc1ccc(-c2cc(C(=O)NCCCN3CCN(CC)CC3)c3ccccc3n2)cc1	MsrA inhibitor 4.6
O=S1(=O)CC=C(CSC(=S)NC2CCS(=O)(=O)C2)C1 (stereo unspecified)	none
CCCc1cc(=O)oc2cc(C)c(CN3CCCC3)c(O)c12	NadD block 29
Cc1c(OCC(=O)NCc2ccncc2)ccc2c3c(c(=O)oc12)CCC3	none
O=C1C(=Cc2cn(-c3ccccc3)nc2-c2ccc(OCc3ccccc3F)cc2)SC(=S)N1CCS(=O)(=O)O	NadD block 30 (no result: NR2E3 ag-2)
CN(C)S(=O)(=O)c1ccc(/C(O)=C2/C(=O)C(=O)N(CCN3CCCCC3)C2c2cccnc2)cc1 (stereo unspecified)	MsrA inhibitor 4.9 (no result: NR2E3 ag-2)
Cc1nn(Cc2c(F)c(F)c(F)c(F)c2F)c(C)c1NC(=O)c1cccc(COc2ccccc2Cl)c1	none
CCC1=NN2C(=N)/C(=C\c3ccc(OCc4cc(=O)n5nc(CC)sc5n4)c(OC)c3)C(=O)N=C2S1	NadD block 44 (no result: NR2E3 ag-2)
C(=C1/CCCC2=C1Nc1ncnn1C2c1ccccc1)/c1ccccc1 (stereo unspecified)	none (no result: NR2E3 ag-1, GalR3 antag, MsrA inhibitor, NadD block, MsrA act)
Cc1noc(/C=C/c2ccco2)c1S(=O)(=O)N1CCC(C(=O)NC(C)c2ccccc2)CC1 (stereo unspecified)	none (no result: GalR3 antag)
COc1ccc(NS(=O)(=O)c2ccc3c(c2)[C@H]2C=CC[C@H]2[C@@H](c2ccc(C(=O)O)cc2)N3)cc1	NadD block 30
CC1Cc2ccccc2N1S(=O)(=O)c1cccc(C(=O)NCc2ccncc2)c1 (stereo unspecified)	none
COC(=O)/C=C1/S/C(=N/N=C/c2ccco2)NC1=O	MsrA inhibitor 4.6
Cc1ccc(S(=O)(=O)Cn2nnnc2C(C(C)C)N2CCc3ccccc3C2)cc1 (stereo unspecified)	none (no result: GalR3 antag, MsrA inhibitor)
CCn1c(C)cc(/C=C2/NC(=O)N(CC(=O)Nc3cccc(C)c3)C2=O)c1C	NadD block 33.4
CC1(C)Cc2c(c(-c3ccccc3)nc3[nH][nH]c(=O)c23)CO1	none
Cc1cccc(C2=NN(c3ccccc3)[C@@H](C(=O)N3CCOC3=O)[C@@H]2c2ccc([N+](=O)[O-])cc2)c1	MsrA inhibitor 5.5 (no result: NR2E3 ag-2)
Cc1ccc(S(=O)(=O)c2c(N)n(CCCN(C)C)c3nc4ccccc4nc23)cc1	none
C=CCn1c(SCC(=O)NCCCC)nc2scc(-c3ccco3)c2c1=O	NadD block 38
Cc1cccc2c1Sc1ccccc1CC2=O	none
COc1ccc(/C=N/NC(=O)c2ccc3c(c2)OCO3)cc1	none
COc1cccc(C2c3[nH]c4ccccc4c3CCN2Cc2cnc(C)s2)c1OC (stereo unspecified)	none
N#CC(c1ccc(Cl)cc1)c1ccc2c(C(F)(F)F)cc(C(F)(F)F)nc2n1 (stereo unspecified)	GalR3 antag 36
C=CC(=O)Nc1cccc(Oc2ccnc3[nH]ccc23)c1	NadD block 59 (no result: GalR3 antag, MsrA inhibitor, NR2E3 ag-2)
N=C(N)c1ccc(N=Nc2c(O)ccc3c2[nH]c2ccccc23)cc1	NadD block 42 (no result: NR2E3 ag-2)
O=C(O)c1cc(-c2ccc(/C=N/Nc3ccc([N+](=O)[O-])cn3)o2)ccc1Cl	none (no result: NR2E3 ag-2)
N#C/C(=C(/O)CN1CCCCC1)c1nc(-c2ccc(Cl)cc2)cs1	none
Cc1ccc(-c2cc(N)n(Cc3ccc(Cl)cc3)n2)cc1	GalR3 antag 89
Cc1cc2nc(N)sc2cc1[N+](=O)[O-]	MsrA inhibitor 5.2
COc1cc([N+](=O)[O-])cc(/C=N/NC(=O)C(C)Nc2cccc3ccccc23)c1O (stereo unspecified)	NadD block 48.4
NC(=S)N=Nc1c(O)n(CCCl)c2ccccc12	MsrA inhibitor 4.6
COc1ccc2c(c1)cc(C(=O)N/N=C/c1c(O)c(C(=O)O)cc3ccccc13)n2C	none
COc1ccc(CN2CCN(c3cc(C)nc4c5c(C)cc(C)nc5nn34)CC2)cc1F	none
Cn1c(O)c(/C=N/NC(=O)c2cc3ccccc3cc2O)c2ccccc21	NadD block 31
CCc1ccc(/C=C2/SC(=S)N(CC(=O)Nc3nc4ccccc4s3)C2=O)cc1	NadD block 50, MsrA act 13
Cc1ccsc1/C=N/NC(=O)Cc1cccn1C	none
CN(C)c1ccc(/C=C2\SC(=O)N(CC(O)Cn3c4ccccc4c4ccccc43)C2=O)cc1 (stereo unspecified)	NadD block 33.3
CCOC(=O)N1CCN(S(=O)(=O)c2ccc(C(=O)NNc3nc4cc(C)cc(C)c4s3)cc2)CC1	NadD block 39 (no result: GalR3 antag, MsrA inhibitor)
COc1ccc(Cc2noc(CN(C)CCN3CCc4ccccc4C3)n2)cc1OC	none
CN([C@@H](Cc1ccc(OS(=O)(=O)c2cccc3cnccc23)cc1)C(=O)N1CCN(c2ccccc2)CC1)S(=O)(=O)c1cccc2cnccc12	NadD block 32 (no result: GalR3 antag, MsrA inhibitor)
COc1cc2c(cc1OC)-c1cc(Nc3ccc(C(=O)O)cc3)nc(=O)n1CC2	none
CCn1c(C)cc(/C=C2\NC(=O)N(CC(=O)Nc3cccc(C)c3)C2=O)c1C	NadD block 43.3
CCOC(=O)C(CCc1nnc(N)s1)C(=O)OCC	none
COc1ccc(Cl)cc1C(Nc1cccnc1)c1ccc2cccnc2c1O (stereo unspecified)	NadD block 40
O=C(O)c1cccc(-c2ccc(/C=C3/SC(=Nc4ccccc4)N(Cc4cccnc4)C3=O)o2)c1	NadD block 32 (no result: NR2E3 ag-2)
Cc1ccc(C2=NN=C(NC(=O)CSc3nc(C)cc(C)n3)SC2)cc1	none (no result: NR2E3 ag-1, NadD block, MsrA act)
O=C(COC(=O)/C(=C/c1cccs1)c1cccs1)NC(c1ccccc1)c1ccccc1	none
CCCOc1ccc(C2C(C(=O)c3cc4ccccc4o3)=C(O)C(=O)N2c2cc(C)on2)cc1OC (stereo unspecified)	none
Clc1cc2c(cc1/C=N/Nc1nc(N3CCOCC3)nc(N3CCOCC3)n1)OCO2	none
CC(C)C(=O)N1CCN(c2ccccc2N)CC1	none (no result: GalR3 antag)
CCOC(=O)/C(C#N)=C/c1c(N2CCN(c3ccccc3)CC2)nc2c(C)cccn2c1=O	none (no result: NR2E3 ag-2)
C/C(=C\c1ccc2c(c1)OCO2)C1Nc2cccc3cccc(c23)N1	NadD block 32.6
CN(C)c1ccc(O)c2c1CC1CC3C(N(C)C)C(=O)C(C(N)=O)=C(O)[C@@]3(O)C(=O)C1=C2O (stereo partly specified)	none (no result: GalR3 antag)
CCN1/C(=C/c2ccc3cc(C)ccc3[n+]2CC)Sc2ccc3sccc3c21	NadD block 44 (no result: GalR3 antag, MsrA inhibitor)
Cc1ccc(S(=O)(=O)c2c(N)n(/N=C/c3ccco3)c3nc4ccccc4nc23)cc1C	NadD block 53.8
Cc1cc(-c2n[nH]c(=S)n2/N=C/c2c[nH]c3ccccc23)n[nH]1	none
Nc1c(S(=O)(=O)c2cccs2)c2nc3ccccc3nc2n1/N=C/c1cccc(O)c1	NadD block 45.3
COc1ccc(-c2cc(-c3ccccc3)nc(SCC(=O)Nc3ncc(C)s3)c2C#N)cc1	NadD block 34
COC(=O)C1=C(C)NC(=O)/C1=C\c1cc(C)n(-c2cc(C)cc(C)c2)c1C	NadD block 32
CCCCOC(=O)Cn1c(-c2ccccc2)nc2ccccc2c1=O	none
